# Measured values of several laboratories.
# Each line is one published result; the experiments were not run side by side.
# Target: Insulin-like growth factor 1 receptor (IGF1R, Homo sapiens, UniProt P08069)
Structure (SMILES),assay,conditions,endpoint,value
Cn1cc(-c2cccc(N3CCc4c(sc5c4CC(C)(C)C5)C3=O)c2CO)cc(Nc2ccncn2)c1=O,"enzyme activity, inhibitor",1 µM,inhibition,3%
Nc1ncc(-c2nc(N3CCOCC3)nc(N3CCOCC3)n2)c(C(F)F)n1,"cell-free assay, competition with immobilised ligand",10 µM,remaining binding,78%
Cn1cc(-c2cc(F)cc(N3CCn4c(cc5c4CCCC5)C3=O)c2CO)cc(Nc2ccc(N3CCN(C4COC4)CC3)cn2)c1=O,"enzyme activity, inhibitor",0.1 µM,inhibition,4%
COc1ncccc1-c1cnn2ccc(N3CCN(C(=O)OC(C)C)CC3)nc12,"binding, competition with immobilised ligand",1 µM,remaining binding,100%
Cc1nn(C)cc1-c1nc2c(N3CCN(Cc4ccc(Cl)cc4)CC3)c(Cl)cnc2[nH]1,"binding, competition with immobilised ligand",1 µM,remaining binding,100%
C#Cc1n[nH]c2c(-c3cn([C@@H](C)c4ccccn4)c(=O)[nH]c3=O)cc(F)cc12,"enzyme activity, inhibitor",0.1 µM,inhibition,8.7%
CC(C)(C)c1cc(C=C(C#N)C#N)cc(Br)c1O,"enzyme activity, inhibitor",0.5 µM,remaining activity,96.6%
C#Cc1n[nH]c2c(-c3cn([C@@H](C)c4ccccc4)c(=O)[nH]c3=O)cc(F)cc12,"enzyme activity, inhibitor",0.1 µM,inhibition,7.8%
O=c1[nH]c2ccccc2n1C1CCN(Cc2ccc(-c3[nH]c4cc5ncnc5cc4nc3-c3ccccc3)cc2)CC1,cell-free assay,0.5 µM,remaining signal,91.2%
Cn1cncc1[C@](O)(COc1ccc(C#N)cc1-c1ccc(OC(F)(F)F)cc1)c1ccc(C#N)cc1,"cell-free assay, competition with immobilised ligand",1 µM,remaining binding,92%
